Reference: ChEMBL document CHEMBL1150419, “Structure-activity relationships of a peptide inhibitor of the human FcRn:human IgG interaction” (Bioorg Med Chem, 2008)

molecular target: IgG receptor FcRn large subunit p51 (Homo sapiens, UniProt P55899); experiment: Inhibition of human IgG binding to soluble human FcRn by ELISA
How it was run: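 Biotinylated soluble human FcRn immobilized on neutravidin plates, incubated with hIgG (3 nM, constant) and peptide at varying concentrations for 2 h at 37 °C. After washing, bound hIgG detected with peroxidase-conjugated hIgG-specific Fab fragments.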

Sequence of IgG receptor FcRn large subunit p51 (P55899 whole entry, the tested form may be a part): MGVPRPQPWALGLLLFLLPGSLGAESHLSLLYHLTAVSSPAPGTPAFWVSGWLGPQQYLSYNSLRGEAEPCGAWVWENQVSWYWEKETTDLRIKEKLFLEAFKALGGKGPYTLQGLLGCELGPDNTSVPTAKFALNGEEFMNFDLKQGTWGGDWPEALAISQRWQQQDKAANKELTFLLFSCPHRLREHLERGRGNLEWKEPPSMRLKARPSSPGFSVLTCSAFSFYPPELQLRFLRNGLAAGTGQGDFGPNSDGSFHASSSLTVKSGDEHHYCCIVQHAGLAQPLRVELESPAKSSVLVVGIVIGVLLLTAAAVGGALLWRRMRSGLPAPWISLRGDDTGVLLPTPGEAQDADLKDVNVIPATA

**Q.** `CC(C)C[C@H](NC(=O)CNC(=O)CNC(=O)[C@H](Cc1ccccc1)NC(=O)[C@H](Cc1cnc[nH]1)NC(=O)CNC(=O)[C@@H](NC(=O)[C@H](CCCCN)NC(=O)[C@H](Cc1ccccc1)NC(=O)[C@H](CCCNC(=N)N)NC(=O)[C@@H](N)CCC(N)=O)[C@@H](C)O)C(=O)N[C@@H](Cc1ccc(O)cc1)C(=O)N1CCC[C@H]1C(=O)N[C@@H](CC(=O)O)C(=O)N[C@@H](CC(N)=O)C(=O)NCC(=O)N1CCC[C@H]1C(=O)O` was tested. Which IC50 did it give?
**A.** 60 µM

**Q.** Which IC50 does the source give for `CC(C)C[C@H](NC(=O)CNC(=O)CNC(=O)[C@H](Cc1ccccc1)NC(=O)[C@H](Cc1cnc[nH]1)NC(=O)CNC(=O)[C@@H](NC(=O)[C@H](NC(=O)[C@@H](Cc1ccccc1)NC(=O)[C@H](CCCN=C(N)N)NC(=O)[C@@H](N)CCC(N)=O)C(C)(C)S)[C@@H](C)O)C(=O)N[C@@H](Cc1ccc(O)cc1)C(=O)N1CCC[C@H]1C(=O)N[C@H](CS)C(=O)N[C@@H](CC(N)=O)C(=O)NCC(=O)N1CCC[C@H]1C(=O)O` here?
**A.** 11.4 µM

**Q.** For `CC(C)C[C@H](NC(=O)CNC(=O)CNC(=O)[C@H](Cc1ccccc1)NC(=O)[C@H](Cc1cnc[nH]1)NC(=O)CNC(=O)[C@@H](NC(=O)[C@H](CN)NC(=O)[C@H](Cc1ccccc1)NC(=O)[C@H](CCCNC(=N)N)NC(=O)[C@@H](N)CCC(N)=O)[C@@H](C)O)C(=O)N[C@@H](Cc1ccc(O)cc1)C(=O)N1CCC[C@H]1C(=O)N[C@@H](CC(=O)O)C(=O)N[C@@H](CC(N)=O)C(=O)NCC(=O)N1CCC[C@H]1C(=O)O`, which IC50 is on record?
**A.** 120 µM

**Q.** How did the IC50 turn out when `CC(C)C[C@H](NC(=O)CNC(=O)CNC(=O)[C@H](Cc1ccccc1)NC(=O)[C@H](Cc1cnc[nH]1)NC(=O)CNC(=O)[C@@H](NC(=O)[C@H](CCCN)NC(=O)[C@H](Cc1ccccc1)NC(=O)[C@H](CCCNC(=N)N)NC(=O)[C@@H](N)CCC(N)=O)[C@@H](C)O)C(=O)N[C@@H](Cc1ccc(O)cc1)C(=O)N1CCC[C@H]1C(=O)N[C@@H](CCC(=O)O)C(=O)N[C@@H](CC(N)=O)C(=O)NCC(=O)N1CCC[C@H]1C(=O)O` was run?
**A.** 30 µM

**Q.** How did the IC50 turn out when `CC(C)C[C@H](NC(=O)CNC(=O)CNC(=O)[C@H](Cc1ccccc1)NC(=O)[C@H](Cc1cnc[nH]1)NC(=O)CNC(=O)[C@@H](NC(=O)[C@@H](NC(=O)[C@H](Cc1ccccc1)NC(=O)[C@H](CCCNC(=N)N)NC(=O)[C@@H](N)CCC(N)=O)C(C)(C)S)[C@@H](C)O)C(=O)N[C@@H](Cc1ccc(O)cc1)C(=O)N1CCC[C@H]1C(=O)N[C@@H](CCS)C(=O)N[C@@H](CC(N)=O)C(=O)NCC(=O)N1CCC[C@H]1C(=O)O` was run?
**A.** 2 µM

**Q.** With `CC(C)C[C@H](NC(=O)c1ccc(CNC(=O)[C@H](Cc2ccccc2)NC(=O)[C@H](Cc2cnc[nH]2)NC(=O)CNC(=O)[C@@H](NC(=O)[C@@H](NC(=O)[C@H](Cc2ccccc2)NC(=O)[C@@H](N)CCCNC(=N)N)C(C)(C)S)[C@@H](C)O)cc1)C(=O)N[C@@H](Cc1ccc(O)cc1)C(=O)N1CCC[C@H]1C(=O)N[C@@H](CS)C(=O)O` as the molecule, how does the IC50 read?
**A.** > 125 µM

**Q.** Which IC50 does the source give for `CC(C)C[C@H](NC(=O)CNC(=O)CNC(=O)[C@H](Cc1ccccn1)NC(=O)[C@H](Cc1cnc[nH]1)NC(=O)CNC(=O)[C@@H](NC(=O)[C@@H](NC(=O)[C@H](Cc1ccccc1)NC(=O)[C@H](CCCNC(=N)N)NC(=O)[C@@H](N)CCC(N)=O)C(C)(C)S)[C@@H](C)O)C(=O)N[C@@H](Cc1ccc(O)cc1)C(=O)N1CCC[C@H]1C(=O)N[C@@H](CS)C(=O)N[C@@H](CC(N)=O)C(=O)NCC(=O)N1CCC[C@H]1C(=O)O` here?
**A.** 90 µM

**Q.** `CC(C)C[C@H](NC(=O)[C@H]1CSC2C[C@@H](NC(=O)[C@H](Cc3ccccc3)NC(=O)[C@H](Cc3cnc[nH]3)NC(=O)CNC(=O)[C@@H](NC(=O)[C@H](NC(=O)[C@H](Cc3ccccc3)NC(=O)[C@@H](N)CCCNC(=N)N)C(C)(C)S)[C@@H](C)O)C(=O)N21)C(=O)N[C@@H](Cc1ccc(O)cc1)C(=O)N1CCC[C@H]1C(=O)N[C@@H](CS)C(=O)O` (some centres not stated) was tested. Which IC50 did it give?
**A.** 23 µM

**Q.** How did the IC50 turn out when `CC(C)C[C@@H](C(=O)N[C@@H](Cc1ccc(O)cc1)C(=O)N1CCC[C@H]1C(=O)N[C@@H](CS)C(=O)O)N1CC[C@H](NC(=O)CNC(=O)[C@H](Cc2ccccc2)NC(=O)[C@H](Cc2cnc[nH]2)NC(=O)CNC(=O)[C@@H](NC(=O)[C@@H](NC(=O)[C@H](Cc2ccccc2)NC(=O)[C@@H](N)CCCNC(=N)N)C(C)(C)S)[C@@H](C)O)C1=O` was run?
**A.** 19 µM

**Q.** Which IC50 does the source give for `CC(C)C[C@H](NC(=O)[C@@H](C)NC(=O)CNC(=O)[C@H](Cc1ccccc1)NC(=O)[C@H](Cc1cnc[nH]1)NC(=O)CNC(=O)[C@@H](NC(=O)[C@H](CS)NC(=O)[C@H](Cc1ccccc1)NC(=O)[C@H](CCCN=C(N)N)NC(=O)[C@@H](N)CCC(N)=O)[C@@H](C)O)C(=O)N[C@@H](Cc1ccc(O)cc1)C(=O)N1CCC[C@H]1C(=O)N[C@@H](CS)C(=O)N[C@@H](CC(N)=O)C(=O)NCC(=O)N1CCC[C@H]1C(=O)O` here?
**A.** 57 µM

**Q.** `CC(C)C[C@H](NC(=O)[C@H]1CS[C@@H]2CC[C@@H](NC(=O)[C@H](Cc3ccccc3)NC(=O)[C@H](Cc3cnc[nH]3)NC(=O)CNC(=O)[C@@H](NC(=O)[C@H](NC(=O)[C@H](Cc3ccccc3)NC(=O)[C@@H](N)CCCN=C(N)N)C(C)(C)S)[C@@H](C)O)C(=O)N12)C(=O)N[C@@H](Cc1ccc(O)cc1)C(=O)N1CCC[C@H]1C(=O)N[C@@H](CS)C(=O)O` was tested. Which IC50 did it give?
**A.** 2.2 µM

**Q.** With `CC(C)C[C@H](NC(=O)CNC(=O)[C@@H](Cc1cnc[nH]1)NC(=O)[C@H](Cc1ccccc1)NC(=O)[C@H](Cc1cnc[nH]1)NC(=O)CNC(=O)[C@@H](NC(=O)[C@@H](NC(=O)[C@H](Cc1ccccc1)NC(=O)[C@H](CCCNC(=N)N)NC(=O)[C@@H](N)CCC(N)=O)C(C)(C)S)[C@@H](C)O)C(=O)N[C@@H](Cc1ccc(O)cc1)C(=O)N1CCC[C@H]1C(=O)N[C@@H](CS)C(=O)N[C@@H](CC(N)=O)C(=O)NCC(=O)N1CCC[C@H]1C(=O)O` as the molecule, how does the IC50 read?
**A.** 3.6 µM

**Q.** `CC(C)C[C@H](NC(=O)CN(C)C(=O)CNC(=O)[C@H](Cc1ccccc1)NC(=O)[C@H](Cc1cnc[nH]1)NC(=O)CNC(=O)[C@@H](NC(=O)[C@@H](NC(=O)[C@H](Cc1ccccc1)NC(=O)[C@H](CCCN=C(N)N)NC(=O)[C@@H](N)CCC(N)=O)C(C)(C)S)[C@@H](C)O)C(=O)N[C@@H](Cc1ccc(O)cc1)C(=O)N1CCC[C@H]1C(=O)N[C@@H](CS)C(=O)N[C@@H](CC(N)=O)C(=O)NCC(=O)N1CCC[C@H]1C(=O)O` was tested. Which IC50 did it give?
**A.** 0.9 µM

**Q.** With `CC(C)C[C@@H](C(=O)N[C@@H](Cc1ccc(O)cc1)C(=O)N1CCC[C@H]1C(=O)N[C@@H](CS)C(N)=O)N(C)C(=O)CN(C)C(=O)CNC(=O)[C@H](Cc1ccccc1)NC(=O)[C@H](Cc1csc[n+]1C)NC(=O)CNC(=O)[C@@H](NC(=O)[C@@H](NC(=O)[C@H](Cc1ccccc1)NC(=O)[C@@H](N)CCCN=C(N)N)C(C)(C)S)[C@@H](C)O` as the molecule, how does the IC50 read?
**A.** 2.4 µM

**Q.** `CC(C)C[C@H](NC(=O)CNC(=O)CNC(=O)[C@H](Cc1ccccc1)NC(=O)[C@H](Cc1cnc[nH]1)NC(=O)CNC(=O)[C@@H](NC(=O)[C@H](CCCN)NC(=O)[C@H](Cc1ccccc1)NC(=O)[C@H](CCCNC(=N)N)NC(=O)[C@@H](N)CCC(N)=O)[C@@H](C)O)C(=O)N[C@@H](Cc1ccc(O)cc1)C(=O)N1CCC[C@H]1C(=O)N[C@@H](CC(=O)O)C(=O)N[C@@H](CC(N)=O)C(=O)NCC(=O)N1CCC[C@H]1C(=O)O` was tested. Which IC50 did it give?
**A.** 120 µM

**Q.** With `CC(C)C[C@H](NC(=O)Cc1cccc(NC(=O)[C@H](Cc2ccccc2)NC(=O)[C@H](Cc2cnc[nH]2)NC(=O)CNC(=O)[C@@H](NC(=O)[C@@H](NC(=O)[C@H](Cc2ccccc2)NC(=O)[C@@H](N)CCCN=C(N)N)C(C)(C)S)[C@@H](C)O)c1)C(=O)N[C@@H](Cc1ccc(O)cc1)C(=O)N1CCC[C@H]1C(=O)N[C@@H](CS)C(=O)O` as the molecule, how does the IC50 read?
**A.** 14 µM

**Q.** Which IC50 does the source give for `CC(C)C[C@H](NC(=O)[C@H]1CCCN1C(=O)[C@@H](C)NC(=O)[C@H](Cc1ccccc1)NC(=O)[C@H](Cc1cnc[nH]1)NC(=O)CNC(=O)[C@@H](NC(=O)[C@@H](NC(=O)[C@H](Cc1ccccc1)NC(=O)[C@H](CCCN=C(N)N)NC(=O)[C@@H](N)CCC(N)=O)C(C)(C)S)[C@@H](C)O)C(=O)N[C@@H](Cc1ccc(O)cc1)C(=O)N1CCC[C@H]1C(=O)N[C@@H](CS)C(=O)N[C@@H](CC(N)=O)C(=O)NCC(=O)N1CCC[C@H]1C(=O)O` here?
**A.** 3.7 µM

**Q.** How did the IC50 turn out when `CC(C)C[C@H](NC(=O)Cc1ccc(NC(=O)[C@H](Cc2ccccc2)NC(=O)[C@H](Cc2cnc[nH]2)NC(=O)CNC(=O)[C@@H](NC(=O)[C@@H](NC(=O)[C@H](Cc2ccccc2)NC(=O)[C@@H](N)CCCN=C(N)N)C(C)(C)S)[C@@H](C)O)cc1)C(=O)N[C@@H](Cc1ccc(O)cc1)C(=O)N1CCC[C@H]1C(=O)N[C@@H](CS)C(=O)O` was run?
**A.** > 125 µM

**Q.** Which IC50 does the source give for `CC(C)C[C@H](NC(=O)[C@H]1CCCN1C(=O)[C@H]1CCCN1C(=O)[C@H](Cc1ccccc1)NC(=O)[C@H](Cc1cnc[nH]1)NC(=O)CNC(=O)[C@@H](NC(=O)[C@@H](NC(=O)[C@H](Cc1ccccc1)NC(=O)[C@H](CCCNC(=N)N)NC(=O)[C@@H](N)CCC(N)=O)C(C)(C)S)[C@@H](C)O)C(=O)N[C@@H](Cc1ccc(O)cc1)C(=O)N1CCC[C@H]1C(=O)N[C@@H](CS)C(=O)N[C@@H](CC(N)=O)C(=O)NCC(=O)N1CCC[C@H]1C(=O)O` here?
**A.** 21 µM

**Q.** Which IC50 does the source give for `CC(C)C[C@H](NC(=O)CN1CCC[C@@H](NC(=O)[C@H](Cc2ccccc2)NC(=O)[C@H](Cc2cnc[nH]2)NC(=O)CNC(=O)[C@@H](NC(=O)[C@@H](NC(=O)[C@H](Cc2ccccc2)NC(=O)[C@@H](N)CCCN=C(N)N)C(C)C)[C@@H](C)O)C1=O)C(=O)N[C@@H](Cc1ccc(O)cc1)C(=O)N1CCC[C@H]1C(=O)N[C@@H](C)C(=O)O` here?
**A.** 38 µM

**Q.** Which IC50 does the source give for `CC(C)C[C@@H](C(=O)N[C@@H](Cc1ccc(O)cc1)C(=O)N1CCC[C@H]1C(=O)N[C@@H](CS)C(=O)O)N(C)C(=O)CN(C)C(=O)CNC(=O)[C@H](Cc1ccccc1)NC(=O)[C@H](Cc1c[nH]nn1)NC(=O)CNC(=O)[C@@H](NC(=O)[C@@H](NC(=O)[C@H](Cc1ccccc1)NC(=O)[C@@H](N)CCCNC(=N)N)C(C)(C)S)[C@@H](C)O` here?
**A.** 5.7 µM

**Q.** With `CC(C)C[C@H](NC(=O)CNC(=O)CNC(=O)[C@H](Cc1ccccc1)NC(=O)[C@H](Cc1cnc[nH]1)NC(=O)CNC(=O)[C@@H](NC(=O)[C@@H](NC(=O)[C@H](Cc1ccccc1)NC(=O)[C@H](CCCN=C(N)N)NC(=O)[C@@H](N)CCC(N)=O)C(C)(C)S)[C@@H](C)O)C(=O)N[C@@H](Cc1ccc(F)cc1)C(=O)N1CCC[C@H]1C(=O)N[C@@H](CS)C(=O)N[C@@H](CC(N)=O)C(=O)NCC(=O)N1CCC[C@H]1C(=O)O` as the molecule, how does the IC50 read?
**A.** 26 µM
